The structures appear in SMILES notation.

One may read the IC50 as the midpoint of a concentration-inhibition curve. Read a low IC50 as greater potency.

The subject of assay [1] is RPMI-8226. Kind of assay: Inhibitory concentration against 8226/Dox40 (Dox-Re) cancer cell line. The format is functional, cell-based. The settings on record: Homo sapiens. The gist of the method: (§1)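 MTT growth assay: exponentially growing cells, (1-2) × 10^3 per well in 0.1 mL medium, were seeded on day 0 and cultured per supplier instructions. On day 1 an equal volume of medium carrying graded compound concentrations was added. On day 4 cultures received MTT (1 mg/mL in Dulbecco's PBS) for 4 h at 37 °C.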

Another assay relates to DU-145. Kind of assay: Inhibitory concentration against DU145 prostate cancer cell line. The format is functional, cell-based. The settings on record: Homo sapiens. In a few lines: as §1
For the next assay, the system named is MCF7. Kind of assay: Inhibitory concentration against MCF-7 breast cancer cell line. The format is functional, cell-based. The settings on record: Homo sapiens. The gist of the method: as §1
A further assay relates to NCI-H522 (human). Kind of assay: Inhibitory concentration against H522 (NSCLS) cancer cell line.
The test system of a further assay is Granta. The experiment in a line: Inhibitory concentration against Granta lymphoma cancer cell line. Type of assay: functional, cell-based. The settings on record: Homo sapiens. In a few lines:
as §1

For assay [2], the system named is RPMI-8226. Kind of assay: Inhibitory concentration against 8226 myeloma cancer cell line. Type of assay: functional, cell-based. The settings on record: Homo sapiens. The gist of the method: as §1
In a further assay the test system is U-937. The experiment in a line: Inhibitory concentration against U937 lymphoma cancer cell line. The format is functional, cell-based. The settings on record: Homo sapiens. The gist of the method:
as §1

In the next assay the test system is MIA PaCa-2. Kind of assay: Inhibitory concentration against MIA PaCa pancreas cancer cell line. The format is functional, cell-based. The settings on record: Homo sapiens. The gist of the method:
as §1

In the next assay the test system is HT-29. Kind of assay: Inhibitory concentration against HT-29 colon cancer cell line. The format is functional, cell-based. The settings on record: Homo sapiens. The gist of the method: as §1
A further assay deals with HeLa. Kind of assay: Inhibitory concentration against Hela cervix cancer cell line. The settings on record: Homo sapiens. Type of assay: functional, cell-based. In a few lines:
as §1

Take `N[C@H]1CCN(c2c(F)cc3c(=O)c(C(=O)O)cn4c3c2Oc2ccccc2-4)C1`: the IC50 in the assay with RPMI-8226 [1] is 270 nM; in the assay on DU-145 it was 470 nM; in the assay with MCF7, 660 nM; with NCI-H522 (human), 300 nM; in the assay on Granta it was 90 nM; in the assay on RPMI-8226 [2], 270 nM. Besides, the IC50 with U-937 was found to be 310 nM; in the assay on MIA PaCa-2 it was 420 nM; with HT-29, 450 nM; in the assay with HeLa it was 800 nM.
Take `C[C@]1([C@H]2Cc3ccc4c(c3O2)-n2cc(C(=O)O)c(=O)c3cc(F)c(N5CC[C@H](N)C5)c(c32)O4)CO1`: the IC50 was found to be 50 nM in the assay on RPMI-8226 [1]; 80 nM with DU-145; 240 nM with MCF7; 70 nM with NCI-H522 (human); 4 nM with Granta; 90 nM with RPMI-8226 [2]. The IC50 in the assay on U-937 came out at 30 nM; in the assay on MIA PaCa-2, 90 nM; in the assay with HT-29, 140 nM; in the assay on HeLa, 290 nM.
For `C[C@@](O)(CCl)[C@H]1Cc2ccc3c(c2O1)-n1cc(C(=O)O)c(=O)c2cc(F)c(N4CC[C@H](N)C4)c(c21)O3`, the IC50 in the assay with RPMI-8226 [1] was 30 nM; with DU-145 it was 30 nM; in the assay with MCF7 it was 80 nM; in the assay with NCI-H522 (human), 20 nM; in the assay on Granta it was 2 nM; with RPMI-8226 [2], 50 nM. Also, the IC50 in the assay with U-937 was 20 nM; with MIA PaCa-2, 40 nM; in the assay with HT-29 it was 90 nM; with HeLa it was 130 nM.
With `COc1cc2c(c3oc4c(O)cccc4c(=O)c13)C[C@H]([C@@]1(C)CO1)O2` [PSOROSPERMIN], the IC50 in the assay on RPMI-8226 [1] amounted to 230 nM; in the assay with DU-145 it was 210 nM; with MCF7 it was 570 nM; in the assay on NCI-H522 (human), 770 nM; in the assay with Granta, 40 nM; in the assay with RPMI-8226 [2], 290 nM. Moreover, the IC50 in the assay on U-937 came out at 270 nM; in the assay with MIA PaCa-2, 380 nM; in the assay with HT-29 it was 1110 nM; with HeLa, 1460 nM.

Values taken from ChEMBL document CHEMBL1145830, “Design, synthesis, and evaluation of psorospermin/quinobenzoxazine hybrids as structurally novel antitumor agents” (J Med Chem, 2003).
